Measurements gathered from unrelated publications.
Observed: cell growth or viability

C[C@@H]1CC[C@@H]([C@](O)(CNCc2ccccc2)COCc2ccc(F)cc2)[C@H](OCc2ccc(F)cc2)C1  inhibition (A2780; MTT; 10 µM; 72 h): 95.2%
COc1ccc(NC(=O)c2ccc(-n3cc(CNc4nc(OC)nc(OC)n4)nn3)cc2)cc1  IC50 (Caco-2; MTT; 72 h): 435 nM
COc1cccc2c1C(=O)c1c(O)c3c(c(O)c1C2=O)C[C@@](O)(C(=O)CO)C[C@@H]3O[C@H]1C[C@H](N)[C@H](O)[C@H](C)O1  inhibition (NCI-H1650; MTT; 2.5 µM): 95.8%
O=C(NO)c1ccc(CNc2nc3cccc(-c4ccc5c(c4)OCO5)n3n2)cc1  GI50 (TK-10; SRB): 520 nM
C[C@@H]1CC[C@@H]([C@](C)(O)CNCc2cccc(F)c2)[C@H](OCc2ccccc2)C1  inhibition (A2780; MTT; 30 µM; 72 h): 98.8%
O=C(c1ccc(Oc2ccc3cc(Br)ccc3c2Cl)c([N+](=O)[O-])c1)C(Cl)Cl  inhibition (NCI-H1650; MTT; 2.5 µM): 97%
C=C(F)C(=O)N1CCN(c2nc(OC[C@@H]3CCCN3C)nc3c2CCN(c2cccc4cccc(Cl)c24)C3)C[C@@H]1CC#N  IC50 (UMUC3; ATP luminescence; 3D culture): 8.43 nM
C[C@@H]1CC[C@@H]([C@](O)(CNCc2ccc(F)cc2)COCc2ccc(F)cc2)[C@H](OCc2ccc(F)cc2)C1  inhibition (A2780; MTT; 30 µM; 72 h): 95.3%
O=C(c1ccc(Oc2ccc(-c3ccccc3)cc2)c([N+](=O)[O-])c1)C(Cl)Cl  inhibition (NCI-H1650; MTT; 2.5 µM): 97.5%
C=C(COCc1ccc(OC)cc1)[C@@H]1CC[C@@H](C)C[C@H]1OCc1ccc(OC)cc1  inhibition (A2780; MTT; 30 µM; 72 h): 27.4%
O=C(O)c1cccnc1Nc1cccc(C(F)(F)F)c1  GI50 (NCI-H28; CCK-8; 72 h): > 40000 nM
COc1cccc2c1C(=O)c1c(O)c3c(c(O)c1C2=O)C[C@@](O)(C(=O)CO)C[C@@H]3O[C@H]1C[C@H](N)[C@H](O)[C@H](C)O1  viability (Caco-2; MTT; 25 µg/mL; 48 h; serum-free): 31.6%
C=CC(=O)NC1CCN(c2ncc3ncnc(Nc4ccc(Oc5ccc6c(c5)ncn6C)c(C)c4)c3n2)CC1  EC50 (HCC44): 934 nM
COc1nc(NCc2cn(-c3ccc(NC(=O)c4ccc(Br)cc4)cc3)nn2)nc(OC)n1  IC50 (Caco-2; MTT; 72 h): 689 nM
C=CC(=O)c1cccnc1Nc1cccc(C(F)(F)F)c1  GI50 (NCI-H28; CCK-8; 72 h): 5110 nM
O=C(c1ccc(Oc2ccc3c(c2)OCO3)c([N+](=O)[O-])c1)C(Cl)Cl  inhibition (NCI-H1650; MTT; 2.5 µM): 84.4%
COc1nc(NCc2cn(-c3ccc(C(=O)Nc4ccccc4)cc3)nn2)nc(OC)n1  IC50 (Caco-2; MTT; 72 h): 208 nM
O=C1CC[C@@H](COc2ccc(C(=O)C(Cl)Cl)cc2[N+](=O)[O-])N1  inhibition (NCI-H1650; MTT; 2.5 µM): 29.8%
C[C@@H]1CC[C@@H]([C@](O)(CNCc2cccc3ccccc23)COCc2ccccc2)[C@H](OCc2ccccc2)C1  inhibition (A2780; MTT; 10 µM; 72 h): 90.7%
O=C(c1ccc(Oc2ccc(Br)cc2)c([N+](=O)[O-])c1)C(Cl)Cl  inhibition (NCI-H1650; MTT; 2.5 µM): 96.1%
C[C@@H]1CC[C@@H]([C@](O)(CNCc2ccccc2)COCc2ccccc2)[C@H](OCc2ccccc2)C1  inhibition (A2780; MTT; 30 µM; 72 h): 91.1%
COc1nc(NCc2cn(-c3ccc(C(=O)Nc4ccc([N+](=O)[O-])cc4)cc3)nn2)nc(OC)n1  IC50 (Caco-2; MTT; 72 h): 724 nM
N#Cc1ccc(Oc2ccc(C(=O)C(Cl)Cl)cc2[N+](=O)[O-])cc1  inhibition (NCI-H1650; MTT; 2.5 µM): 87.6%
COc1ccc(COC[C@@](O)(CNCc2ccc(F)cc2)[C@@H]2CC[C@@H](C)C[C@H]2OCc2ccc(OC)cc2)cc1  inhibition (A2780; MTT; 30 µM; 72 h): 100%
NC(=O)COc1ccc(C(=O)C(Cl)Cl)cc1[N+](=O)[O-]  inhibition (NCI-H1650; MTT; 2.5 µM): 1.51%
C[C@@H]1CC[C@@H]([C@](C)(O)CNCc2ccccc2)[C@H](OCc2ccccc2)C1  inhibition (A2780; MTT; 10 µM; 72 h): 91.6%
